A selection: hits, their analogues and other compounds. The true share with any hit is near 3.4%.
ANO1 block: TMEM16A chloride channel inhibitors, primary screen, cell-based, HTS | HEK293 TMEM16A/YFP iodide influx fluorescence, ionomycin | normalized B-score (activity score, 25-100; higher = stronger inhibition) at 10 µM | AID 588511, 2011 | actives 1.2% (n = 310,000) | Anoctamin-1 (Mus musculus), Q8BHY3;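 active = ratio plate-corrected score three or more library SD toward inhibition, starting fluorescence score within five deviations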;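 note: score derived from kinetic fluorescence span divided by baseline fluorescence per well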
CHT block: inhibitors of human choline transporter CHT | CHT-expressing cells, membrane potential dye, choline response; hits give low values | AID 488975, 2010 | actives 0.86% (n = 310,000) | High affinity choline transporter 1 (Homo sapiens), Q9GZV3 | B-score at 10 µM;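 active = B-score over 3 SD under the library average, and starting fluorescence ratio not unusually high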;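 note: choline stimulus applied at its EC90 after an EC20 pre-addition; B-score computed on integrated fluorescence ratio after choline addition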
Target sequence (Q9GZV3 whole entry, looked up): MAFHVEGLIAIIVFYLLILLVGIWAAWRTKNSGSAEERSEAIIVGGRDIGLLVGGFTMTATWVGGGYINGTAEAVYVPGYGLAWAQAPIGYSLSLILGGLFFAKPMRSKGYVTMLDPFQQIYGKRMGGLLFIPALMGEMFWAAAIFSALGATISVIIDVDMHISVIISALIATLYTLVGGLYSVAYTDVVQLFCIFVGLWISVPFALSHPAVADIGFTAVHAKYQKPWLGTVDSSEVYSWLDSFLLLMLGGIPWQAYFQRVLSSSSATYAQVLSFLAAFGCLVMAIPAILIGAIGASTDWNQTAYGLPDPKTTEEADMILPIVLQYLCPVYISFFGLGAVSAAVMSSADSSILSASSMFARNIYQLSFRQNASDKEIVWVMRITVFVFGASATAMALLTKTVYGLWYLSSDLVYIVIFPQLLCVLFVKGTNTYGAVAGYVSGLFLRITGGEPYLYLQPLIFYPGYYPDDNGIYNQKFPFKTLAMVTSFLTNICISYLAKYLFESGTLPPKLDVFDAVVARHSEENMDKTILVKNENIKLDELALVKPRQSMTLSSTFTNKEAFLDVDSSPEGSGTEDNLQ
CHT PAM: CHT positive allosteric modulators, primary screen, cell-based, membrane potential dye, choline EC20 | High affinity choline transporter 1 (Homo sapiens), Q9GZV3 | CHT-expressing cells; hits give high values; LV-AA mutant CHT in HEK293 cells | B-score at 10 µM | actives 0.49% (n = 310,000);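 active = initial fluorescence not abnormally high and integrated response B-score, plate-corrected, over 3 SD above library mean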
VIM-2 inh: VIM-2 metallo-beta-lactamase inhibitors, primary screen, biochemical, epi-absorbance readout, Pseudomonas aeruginosa enzyme; purified VIM-2, nitrocefin hydrolysis, epi-absorbance fluorescence; inhibition, % at 5.6 µM; actives 0.89% (n = 290,000);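 active = inhibition above the mean of all tested compounds plus 3 SD, cutoff set per screening run, cut at about 7.5% in these data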;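 note: red hydrolysis product quenches plate fluorescence so inhibitors raise well fluorescence; 0% = enzyme with DMSO and 100% = DMSO without enzyme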
TMEM16A act: TMEM16A chloride channel activators or potentiators, primary screen, cell-based, HTS; Anoctamin-1 (Mus musculus), Q8BHY3; HEK293 TMEM16A/YFP-H148Q/I152L, iodide quench fluorescence; hits give low values; B-score at 10 µM; actives 0.3% (n = 340,000);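 active = fluorescence-ratio B-score plate-corrected deviation score at least 3 library SD below zero, with starting fluorescence score within 5 deviations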;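 note: channel opened by trigger with iodide after compound preincubation; score built on the fluorescence ratio of max minus min over baseline; more negative score means more quench and so TMEM16A activation or potentiation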
IMP-1 inh: IMP-1 metallo-beta-lactamase inhibitors, primary screen, biochemical, epi-absorbance readout, Pseudomonas aeruginosa enzyme | purified IMP-1, nitrocefin hydrolysis, epi-absorbance fluorescence | inhibition, % at 5.6 µM | actives 0.45% (n = 290,000) | AID 1556, 2009 | metallo-beta-lactamase IMP-1 (Pseudomonas aeruginosa);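 active = inhibition above the mean plus 3 SD of all compounds in the same screening run, cut at about 4.5% in these data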;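 note: 0% = IMP-1 with DMSO and 100% = DMSO wells lacking enzyme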
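Material – recombinant IMP-1 enzyme, purified · Amount – IMP-1 0.2 nM before substrate addition · Medium – HEPES buffer pH 7.1 with ZnSO4 and Brij 35 · Timing – 25 °C, 15 min preincubation, 25 min reaction · Measured by – plate fluorescence quenching by hydrolysis product, ex 480/em 530 nm · Read-out – percent enzyme inhibition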
CHT activ conf: CHT activators, confirmation, cell-based, membrane potential dye, duplicate | shares compounds with CHT PAM | CHT-expressing cells, membrane potential dye fluorescence (FDSS); % of choline EC20–EC90 response window; HEK293 expressing CHT LV-AA mutant; choline added at its EC20 | activation, % at 10 µM | actives 91% (n = 2,500) | AID 504833, 2011;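 active = primary screen active, with duplicate mean activation above negative control mean plus 3 SD, cut at about 11% in these data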
HEK293 MP dye: membrane potential response in parental HEK293 cells, counter-screen for CHT activator project, cell-based, membrane potential dye; ratio readout change at 10 µM, hits read low; membrane potential dye fluorescence (FDSS); measured after EC20 choline addition; shares compounds with CHT PAM; actives 62% (n = 2,500);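 active = duplicate-averaged ratio beyond 3 SD from buffer wells, up or down, though filed actives are nearly all decreases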
Starred values were filed as active, the others as inactive.

How did O=C(Cn1nc2n(c1=O)-c1ccccc1SC2)N/N=C/c1cccs1 do in these assays?
ANO1 block: inactive; CHT block: inactive; CHT PAM: inactive; VIM-2 inh: -4; TMEM16A act: inactive; IMP-1 inh: -4

What do the screens show for `Cc1ccc(N(CC(N)=O)C2SC(=O)N(C)C2=O)cc1` (configuration not stated)?
ANO1 block: inactive; CHT block: inactive; CHT PAM: inactive; VIM-2 inh: -2; TMEM16A act: inactive; IMP-1 inh: -1

Results for Cc1cc(NC(=O)CSc2nnc(-c3ccncc3)n2Cc2ccccc2)n(-c2ccccc2)n1 ?
ANO1 block: inactive; CHT block: inactive; CHT PAM: inactive; VIM-2 inh: -2; TMEM16A act: inactive; IMP-1 inh: -3

How did Cc1ccc2nc(C)cc(NCCO)c2c1 do in these assays?
ANO1 block: inactive; CHT block: inactive; CHT PAM: 8.7*; VIM-2 inh: 0; TMEM16A act: inactive; IMP-1 inh: 0; CHT activ conf: 53*; HEK293 MP dye: -67*

How did Cc1nc(N=C(N)N)nc2ccccc12 do in these assays?
ANO1 block: inactive; CHT block: inactive; CHT PAM: 8.1*; VIM-2 inh: 0; TMEM16A act: inactive; IMP-1 inh: -1; CHT activ conf: 67*; HEK293 MP dye: -60*

How did COc1ccccc1OCC(=O)NNC(=O)CCCC(=O)NNC(=O)COc1ccccc1OC do in these assays?
ANO1 block: inactive; CHT block: inactive; CHT PAM: inactive; VIM-2 inh: -2; TMEM16A act: inactive; IMP-1 inh: -6

How did COCCCNC(=O)c1ccc(N2CCCC2)c(NS(=O)(=O)c2ccc(C)cc2)c1 do in these assays?
ANO1 block: inactive; CHT block: inactive; CHT PAM: inactive; VIM-2 inh: -3; TMEM16A act: inactive; IMP-1 inh: -5

How did COc1ccc(N(CC(=O)Nc2ccc(C)cn2)S(=O)(=O)c2c(C)noc2C)cc1 do in these assays?
ANO1 block: inactive; CHT block: inactive; CHT PAM: 6.6*; VIM-2 inh: 3; TMEM16A act: inactive; IMP-1 inh: 0; CHT activ conf: 7; HEK293 MP dye: inactive

How did O=C(Cc1ccc(Cl)cc1)Nc1ccc(S(=O)(=O)Nc2cnc3ccccc3n2)cc1 do in these assays?
ANO1 block: inactive; CHT block: inactive; CHT PAM: inactive; VIM-2 inh: 0; TMEM16A act: inactive; IMP-1 inh: -3

How did CS(=O)(=O)N1CCN(c2ccccc2NC(=O)c2cc3ccccc3o2)CC1 do in these assays?
ANO1 block: inactive; CHT block: inactive; CHT PAM: inactive; VIM-2 inh: 2; TMEM16A act: inactive; IMP-1 inh: 0

Results for COc1cc(NC(=O)CN2C(=O)C(c3ccccc3)=NC23CCCCCC3)cc(OC)c1 ?
ANO1 block: inactive; CHT block: inactive; CHT PAM: 7.6*; VIM-2 inh: -1; TMEM16A act: inactive; IMP-1 inh: -1; CHT activ conf: 6; HEK293 MP dye: inactive

What do the screens show for `O=[N+]([O-])c1ccc(C[n+]2cccc(O)c2)cc1`?
ANO1 block: inactive; CHT block: inactive; CHT PAM: inactive; TMEM16A act: inactive

Results for O=c1c2ccccc2n(CC(O)CN2CCOCC2)c2ccccc12 (configuration not stated) ?
ANO1 block: inactive; CHT block: inactive; CHT PAM: inactive; VIM-2 inh: 1; TMEM16A act: inactive; IMP-1 inh: 1; CHT activ conf: 11*; HEK293 MP dye: inactive

What do the screens show for `COc1cc(C(=O)c2cocc2C(=O)c2ccc3c(c2)OCO3)cc(OC)c1OC`?
ANO1 block: inactive; CHT block: inactive; CHT PAM: 11*; VIM-2 inh: -2; TMEM16A act: inactive; IMP-1 inh: -3; CHT activ conf: 26*; HEK293 MP dye: inactive

Results for O=C(c1cnc2n(c1=O)CCS2)N1CCN(c2ccccc2Cl)CC1 ?
VIM-2 inh: -2; IMP-1 inh: -2

How did Cc1sc2nc(CN3CCCC3)nc(N3CCN(C(=O)c4ccco4)CC3)c2c1C do in these assays?
ANO1 block: inactive; CHT block: inactive; CHT PAM: 7.3*; VIM-2 inh: -2; TMEM16A act: inactive; IMP-1 inh: -4; CHT activ conf: 46*; HEK293 MP dye: -39*

What do the screens show for `CCC(C)(C)n1nnnc1C(c1cccc(C#N)c1)N1CCN(c2cccc(C)c2C)CC1` (configuration not stated)?
ANO1 block: inactive; CHT block: inactive; CHT PAM: inactive; VIM-2 inh: -6; TMEM16A act: inactive; IMP-1 inh: -4; CHT activ conf: 26*; HEK293 MP dye: inactive

What do the screens show for `COc1ccc(CCNC(=O)CCc2cc(OC)c(OC)c(OC)c2)cc1OC`?
ANO1 block: inactive; CHT block: inactive; CHT PAM: inactive; VIM-2 inh: -1; IMP-1 inh: -1

How did Cc1c(CN2CCCCC2)c(O)n(CCCO)c(=O)c1C#N do in these assays?
ANO1 block: inactive; CHT block: inactive; CHT PAM: inactive; VIM-2 inh: -3; TMEM16A act: inactive; IMP-1 inh: -3

Results for O=C(NCCCN1CCN(CCCNC(=O)c2cccc(Cl)c2)CC1)c1cccc(Cl)c1 ?
ANO1 block: inactive; CHT block: inactive; CHT PAM: inactive; VIM-2 inh: -1; TMEM16A act: inactive; IMP-1 inh: 0; CHT activ conf: 28*; HEK293 MP dye: inactive

How did Cc1ccnc(NC(=O)CCC2CCCCC2)c1 do in these assays?
ANO1 block: inactive; CHT block: inactive; CHT PAM: inactive; VIM-2 inh: -1; TMEM16A act: inactive; IMP-1 inh: -2; CHT activ conf: 27*; HEK293 MP dye: inactive

How did CCC1=[N+](CC(=O)c2ccc(C)cc2)CCn2c(C)ccc21 do in these assays?
ANO1 block: inactive; CHT block: inactive; CHT PAM: inactive; VIM-2 inh: -1; TMEM16A act: inactive; IMP-1 inh: -2; CHT activ conf: 32*; HEK293 MP dye: inactive

How did CCOCCCNc1c2c(nc3cc(-c4ccc(F)cc4)nn13)CCC2 do in these assays?
ANO1 block: inactive; CHT block: inactive; CHT PAM: inactive; VIM-2 inh: -1; TMEM16A act: inactive; IMP-1 inh: -1
